Columns and labels:
[1] = Antioxidant activity assessed as DPPH radical scavenging activity after 10 mins; type: physicochemical
In short: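 Freshly prepared DPPH solution in test tubes; analogue solutions (1 mM–1 µM) added to a final volume of 2.25 mL. Absorbance read at 515 nm after 10 min. References prepared as 1 mM methanol stocks. IC50 calculated from at least three independent experiments.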

[2] = Inhibition of xanthine oxidase in human MKN28 cells assessed as inhibition of xanthine oxidase-induced cell damage by measuring cell viability at 10 to 200 uM after 48 hrs by MTT assay; type: cell-based; conditions: mkn-28, 48 h
In short: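 MKN28 cells pre-incubated with compounds (10–200 µM) for 1–48 h, washed, then exposed for 2 h to xanthine (1 mM) plus xanthine oxidase to induce oxidative stress. Controls were serum-free medium alone, and serum-free medium followed by X–XO. Viability read by MTT assay. Mean ± SD from three separate experiments run in duplicate.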

[3] = Toxicity in human MKN28 cells assessed as cell viability at 10 to 200 uM after 48 hrs by MTT assay; type: cell-based, MKN-28; conditions: read-out: Activity
In short: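 MKN28 cells incubated under basal conditions with compounds (10–200 µM) for 1–48 h, with serum-free medium as control. Viability read by MTT assay. Mean ± SD from three separate experiments run in duplicate.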

| SMILES | IC50 [1] | Activity [2] | viability at 48 h, up to 200 µM [3] |
| --- | --- | --- | --- |
| COc1cc([C@H]2Oc3cc(-c4oc5cc(O)cc(O)c5c(=O)c4O)ccc3O[C@@H]2CO)ccc1O | 27 µM | – | – |
| COc1cc([C@H]2Oc3cc([C@H]4Oc5cc(O)cc(O)c5C(=O)[C@@H]4O)ccc3O[C@H]2COP(=O)([O-])OC2O[C@H](CO)[C@@H](O)[C@H](O)[C@H]2O)ccc1O.[Na+] (stereo partly specified) | 302 µM | 42.7% | 89.2% |
| COc1cc([C@H]2Oc3cc([C@H]4Oc5cc(O)cc(O)c5C(=O)[C@@H]4O)ccc3O[C@H]2COP(=O)([O-])OC2O[C@H](CO)[C@@H](O)[C@H](O)[C@@H]2O)ccc1O.[Na+] (stereo partly specified) | 108 µM | 42.3% | 89.5% |
| COc1cc([C@H]2Oc3cc([C@H]4Oc5cc(O)cc(O)c5C(=O)[C@@H]4O)ccc3O[C@H]2COP(=O)([O-])OC2O[C@H](CO)[C@H](O)[C@H](O)[C@H]2O)ccc1O.[Na+] (stereo partly specified) | 233 µM | 42.8% | 84.1% |
| COc1cc([C@H]2Oc3cc([C@H]4Oc5cc(O)cc(O)c5C(=O)[C@@H]4O)ccc3O[C@H]2COP(=O)([O-])OC2O[C@H](CO)[C@H](OC3O[C@H](CO)[C@H](O)[C@H](O)[C@H]3O)[C@H](O)[C@H]2O)ccc1O.[Na+] (stereo partly specified) | 155 µM | 48.4% | 91.8% |
| COc1cc(C2Oc3cc([C@H]4Oc5cc(O)cc(O)c5C(=O)[C@@H]4O)ccc3OC2CO)ccc1O (stereo partly specified) [SILIBININ] | 392 µM | 42.4% | 45.3% |

— ChEMBL document CHEMBL3352053, “New silibinin glyco-conjugates: synthesis and evaluation of antioxidant properties” (Bioorg Med Chem Lett, 2014)
